Bioassay records as filed in PubChem.
Xi reactivation: activators of X-chromosome reactivation in mouse fibroblasts; XiGFP mouse fibroblasts, % GFP-positive cells imaging, 3 d; cells co-treated with 5-aza-dC sensitizer; scaled so ellipticine positive control = 100%; activation, % at 7.58 µM; actives 0.055% (n = 360,000); AID 743238;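 active = mean normalized replicate activation at least 10% and every replicate at or above 10%; inconclusive = only one of the two criteria met; inactive = mean below 10% and not all replicates reach 10%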;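 note: 0% = median of on-plate neutral control wells and 100% = ellipticine 6 µM median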
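System: XiGFP fibroblasts, SV40-immortalized. Medium: DMEM plus 5-aza-dC sensitizer. Doses: single point. Timing: 3 d treatment, 15 min room-temperature fixation. Control set: ellipticine 6 µM.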
TWEAK-Fn14 inh: inhibitors of TWEAK-Fn14 interaction signaling. AID 1159606. inhibition, % at 10 µM. TWEAK-stimulated Fn14 reporter cells, luciferase luminescence, 8 h. actives 2% (n = 360,000); in the data active = inhibition above about 50%
CaV13 FRET inh: Primary screen for inhibitors of IQ motif and Ca2+-dependent inactivation inhibitor domain binding in CACNA1D, Förster resonance energy transfer in living cells, … | inhibition, % at 12.3 µM | actives 0.098% (n = 340,000) | HEK cells, CFP/YFP FRET ICDI-IQ, plate reader, 10 min; percent FRET-ratio fall versus neutral wells | AID 743397;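 active = mean replicate inhibition of at least 30% and at least 1% of replicates passing that level; inconclusive = only one of the two criteria is met; inactive = neither criterion is met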;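 note: 0% = median of the neutral control wells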
TROY NFkB inh: inhibitors of TROY-dependent NF-kB signaling. Q293 LMP1-TROYcd NF-kB luciferase reporter, 4 h. inhibition, % at 10 µM. actives 0.98% (n = 360,000);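 active = compounds whose plate-normalised and pattern-corrected inhibition of the luciferase reporter signal at the single screening dose is 50% or more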
LGR2 inh: inhibitors of bursicon-induced Drosophila LGR2 receptor cAMP signaling; HEK293 LGR2, CRE-luciferase, bursicon-stimulated, 4 h; inhibition, % at 9.99 µM; actives 0.35% (n = 380,000);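 active = drop in luminescence signal, shown as inhibition above about 50% in the replicate tests, limit read from the data, passing the limit was not always enough; inconclusive = probably only some replicates passing the limit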;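 note: agonist challenge used bursicon conditioned medium at about half maximal strength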
Active calls of the source: *. A selection: hits, their analogues and other compounds. The true share with any hit is near 2%.

Results for CN(C(=O)CN1C(=O)S/C(=C\c2ccccc2Cl)C1=O)C1CCS(=O)(=O)C1 (configuration not stated) ?
Xi reactivation: 0.0; TWEAK-Fn14 inh: 58.0*; CaV13 FRET inh: -14.7; TROY NFkB inh: -11.4; LGR2 inh: 3.0

What do the screens show for `C[C@@H]1CCCCO[C@H](CN(C)S(=O)(=O)c2ccc(Cl)cc2)[C@@H](C)CN([C@@H](C)CO)C(=O)c2cc(N(C)C)ccc2O1`?
Xi reactivation: -1.0; LGR2 inh: 16.3

Results for COc1cc(CNc2ncnc3c2ncn3[C@H]2CN(Cc3ccc(-c4ccccc4)cc3)C[C@@H](CO)O2)cc(OC)c1OC ?
Xi reactivation: -0.1; TWEAK-Fn14 inh: 68.8*; CaV13 FRET inh: -12.0; TROY NFkB inh: 44.8; LGR2 inh: 15.0

What do the screens show for `O=C(Cc1ccc(Cl)cc1)Nc1nc2ccccc2[nH]1`?
TWEAK-Fn14 inh: 4.9; TROY NFkB inh: -55.3

How did C[C@@H]1CCCCO[C@@H](CN(C)S(=O)(=O)c2cccs2)[C@H](C)CN([C@@H](C)CO)C(=O)c2cc(NC(=O)C3CCCCC3)ccc2O1 do in these assays?
Xi reactivation: -1.1; LGR2 inh: 14.5

Results for C[C@@H]1CN([C@@H](C)CO)C(=O)c2cc(-c3cccnc3)cnc2O[C@@H]1CN(C)C(=O)Nc1ccc2c(c1)OCO2 ?
Xi reactivation: -0.1; LGR2 inh: 12.5

How did Cc1cc(C(=O)C(C)OC(=O)c2ccc(NC(=O)CC#N)cc2)c(C)n1-c1ccccc1 (configuration not stated) do in these assays?
Xi reactivation: -0.1; TWEAK-Fn14 inh: 64.0*; CaV13 FRET inh: -4.5; TROY NFkB inh: 44.7; LGR2 inh: 12.4

How did O=C(NCCC1=CCCCC1)C1CCN(C(=O)Nc2ccccc2)CC1 do in these assays?
TWEAK-Fn14 inh: 110.0*; CaV13 FRET inh: -3.2; TROY NFkB inh: -3.1

How did O=C(Nc1nc(-c2cccs2)cs1)c1ccc(S(=O)(=O)N2CCCCC2)cc1 do in these assays?
Xi reactivation: 0.1; TWEAK-Fn14 inh: 59.3*; CaV13 FRET inh: -6.2; TROY NFkB inh: 38.1; LGR2 inh: 12.1

How did CCOC(=O)/C(=C/C=C1\Sc2cc(C)c(C)cc2N1CC)C(C)=O do in these assays?
Xi reactivation: 16.6*; TWEAK-Fn14 inh: 7.7; CaV13 FRET inh: -9.3; TROY NFkB inh: 4.4; LGR2 inh: 21.2

How did O=C(COc1ccccc1)NNc1nc2c(F)cc(F)cc2s1 do in these assays?
Xi reactivation: 0.0; TWEAK-Fn14 inh: 2.8; CaV13 FRET inh: -0.6; TROY NFkB inh: 7.2; LGR2 inh: 16.0

How did CC(C)(C)c1ccc(OC(=O)Nc2ccc(O)c(C(=O)O)c2)cc1 do in these assays?
Xi reactivation: 0.2; TWEAK-Fn14 inh: 73.1*; CaV13 FRET inh: -13.8; TROY NFkB inh: 12.7; LGR2 inh: -21.4

How did O=C(N/N=C1\CCc2ccccc21)c1ccc(O)cc1 do in these assays?
Xi reactivation: 0.4; TWEAK-Fn14 inh: 50.5*; CaV13 FRET inh: -2.4; TROY NFkB inh: -59.9; LGR2 inh: -54.7

How did CC(C)c1ccc(NC(=O)c2ccc(-c3ccnn3C)c3ccoc23)cc1 do in these assays?
TWEAK-Fn14 inh: 78.8*; TROY NFkB inh: 32.7

What do the screens show for `CC(=NNC(=S)N1CCN(c2ccccn2)CC1)c1nccs1`?
TWEAK-Fn14 inh: 104.3*; TROY NFkB inh: 12.8

What do the screens show for `C[C@@H]1CN([C@H](C)CO)S(=O)(=O)c2ccc(-c3ccc(F)cc3)cc2O[C@@H]1CN(C)S(C)(=O)=O`?
Xi reactivation: 0.5; LGR2 inh: 8.2

How did COC(=O)c1ccc(-c2nc3cc(Cl)c(N)cc3s2)cc1 do in these assays?
TWEAK-Fn14 inh: 86.6*; CaV13 FRET inh: -2.4; TROY NFkB inh: 71.1*

What do the screens show for `Cc1noc(C)c1S(=O)(=O)Nc1ccc2c(c1)CC(=O)N([C@@H](C)CO)C[C@H](C)[C@@H](CN(C)Cc1ccc(-c3ccccc3)cc1)O2`?
Xi reactivation: 0.3; LGR2 inh: 11.8

What do the screens show for `COCC(=O)N1CCC(Oc2ccc(C(=O)NCCc3ncccc3C)cc2)CC1`?
Xi reactivation: 0.0; TWEAK-Fn14 inh: 3.1; CaV13 FRET inh: -2.9; TROY NFkB inh: 24.4; LGR2 inh: -8.8

Results for Cc1c(C(=O)N2CCN(Cc3ccc4c(c3)OCO4)CC2)sc2ncnc(N3CCN(c4ccccc4F)CC3)c12 ?
Xi reactivation: 0.0; TWEAK-Fn14 inh: 87.9*; CaV13 FRET inh: -7.2; TROY NFkB inh: 49.8; LGR2 inh: 20.0

What do the screens show for `Cc1noc2ncnc(Sc3ccc(Br)cc3)c12`?
Xi reactivation: 0.6; TWEAK-Fn14 inh: 66.2*; CaV13 FRET inh: -17.7; TROY NFkB inh: 63.7*; LGR2 inh: 76.0*

How did Cc1nnnn1/C(=C\c1ccccc1)C(=O)OCC(=O)Nc1ccc(Cl)cc1F do in these assays?
Xi reactivation: -0.7; TWEAK-Fn14 inh: 69.8*; CaV13 FRET inh: -4.8; TROY NFkB inh: 65.4*; LGR2 inh: -4.9

Results for O=C(Nc1ccccc1F)N1CCCCN2[C@@H](CO)[C@H](c3ccc(-c4cccnc4)cc3)[C@@H]2C1 ?
Xi reactivation: -0.1; LGR2 inh: -0.3

Results for COc1cc(/C=C/C(=O)c2ccc(O)cc2)ccc1OCC#N ?
Xi reactivation: -0.1; TWEAK-Fn14 inh: 70.8*; CaV13 FRET inh: -3.1; TROY NFkB inh: -0.6

What do the screens show for `CCOC(=O)c1c(C)oc2c1cc(O)c1ccccc12`?
TWEAK-Fn14 inh: 74.0*; TROY NFkB inh: 26.9

What do the screens show for `CN1C(=O)c2cc(NC(=O)Nc3cccc(Cl)c3)ccc2OC[C@@H]2O[C@@H](CC(=O)NCCc3ccncc3)CC[C@@H]21`?
Xi reactivation: 0.2; LGR2 inh: 8.2

How did O=C1COc2ccc(-c3csc(=Nc4ccc(OC(F)F)cc4)n3CC3CCCO3)cc2N1 (configuration not stated) do in these assays?
TWEAK-Fn14 inh: 47.4; CaV13 FRET inh: -5.9; TROY NFkB inh: 44.0

What do the screens show for `CCOc1cc(/C=N/NC(=O)c2nn(C)cc2Br)ccc1OCc1ccccc1Cl`?
TWEAK-Fn14 inh: 57.3*; CaV13 FRET inh: -8.8; TROY NFkB inh: 30.0; LGR2 inh: 8.5

How did CCCCCCCCCCOC(=O)Cn1c(COc2ccccc2OC)[n+](C)c2ccccc21 do in these assays?
Xi reactivation: 0.2; TWEAK-Fn14 inh: 67.4*; CaV13 FRET inh: -17.8; TROY NFkB inh: 61.2*; LGR2 inh: 54.2*

How did Cc1ccccc1NC1=C/C(=N\S(=O)(=O)c2ccc(C(=O)O)cc2)c2ccccc2C1=O do in these assays?
Xi reactivation: 0.1; TWEAK-Fn14 inh: 93.5*; CaV13 FRET inh: -6.9; TROY NFkB inh: 42.2; LGR2 inh: -4.6
